Source: PubChem (The Scripps Research Institute Molecular Screening Center)
CHRM4 PAM: positive allosteric modulators of human muscarinic M4 receptor. AID 624126. CHO-K1 hM4/Gqi5, Fluo-8 calcium fluorescence, ACh EC20; 0% = ACh EC20, 100% = maximal ACh. P08173. 360,000 tested, 0.4% active. activation, % at 3 µM;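 active = activation above its plate's cutoff, the mean activation of sample wells plus 3 SD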
CHRM5 agonist: CHRM5 agonism in calcium assay | P08912 | activation, % at 3 µM | 360,000 tested, 0.19% active | CHO-K1 hM5 cells, Fluo-8 calcium fluorescence; 0% DMSO wells, 100% maximal acetylcholine response;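 active = activation above the run's mean over test compounds plus 3 SD, cut at about 23% in these data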;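 also: signal is peak over basal fluorescence ratio across the kinetic read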
Target sequence (P08912 whole entry, looked up): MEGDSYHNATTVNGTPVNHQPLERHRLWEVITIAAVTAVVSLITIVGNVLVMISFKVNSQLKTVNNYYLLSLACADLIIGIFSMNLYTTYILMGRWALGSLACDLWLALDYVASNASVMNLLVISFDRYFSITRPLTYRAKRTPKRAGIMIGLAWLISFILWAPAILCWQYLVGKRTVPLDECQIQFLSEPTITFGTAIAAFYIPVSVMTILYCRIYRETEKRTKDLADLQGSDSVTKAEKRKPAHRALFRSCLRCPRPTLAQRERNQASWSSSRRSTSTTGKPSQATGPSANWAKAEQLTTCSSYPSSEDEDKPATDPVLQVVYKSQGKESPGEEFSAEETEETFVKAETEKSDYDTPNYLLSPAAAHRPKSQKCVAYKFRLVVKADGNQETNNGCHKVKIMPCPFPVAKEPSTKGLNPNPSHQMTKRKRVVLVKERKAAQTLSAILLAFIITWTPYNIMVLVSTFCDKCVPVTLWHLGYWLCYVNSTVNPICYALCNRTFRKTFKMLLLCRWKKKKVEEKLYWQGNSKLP
CHRM4 antagonist: antagonists of human muscarinic M4 receptor (CHRM4); P08173; CHO-hM4 cells, ACh EC80, Fluo-8 calcium fluorescence; inhibition, % at 3 µM; 360,000 tested, 0.73% active; AID 624125;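 active = inhibition above its plate's cutoff, the mean inhibition of sample wells plus 3 SD, cut at about 27% in these data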;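 also: 0% = acetylcholine EC80 with DMSO and 100% = DMSO without agonist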
M5 PAM: potentiates acetylcholine response at human M5 receptor. CHO-K1 hM5, Fluo-8 calcium, ACh EC20 PAM; 0% = ACh EC20, 100% = ACh EC100. 360,000 tested, 0.3% active. activation, % at 3 µM. P08912. AID 624038;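 active = activation above the run cutoff, the mean activation of all test compounds plus 3 SD, cut at about 18% in these data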
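System: CHO-K1 hM5 cells. Reagent: acetylcholine, EC20 level. Compound dosing: single dose, 3 µM nominal final test concentration. Timing: Post-acetylcholine fluorescence recording 140 s. Detection: Fluo-8 calcium fluorescence. Read-out: % activation, ACh-normalized. Benchmarks: ACh EC20 and EC100 wells. Repeats: singlicate, one well per test compound.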
M5 antag: blocks acetylcholine activation of human M5 receptor. P08912. CHO-hM5 cells, Fluo-8 calcium fluorescence, ACh EC80. inhibition, % at 3 µM. 360,000 tested, 0.59% active;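 active = inhibition above a per-plate cutoff, the mean of that plate's test compounds plus 3 SD, cut at about 27% in these data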;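 also: 0% = acetylcholine EC80 with DMSO and 100% = DMSO without agonist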
CHRM4 agonist: CHRM4 agonism in calcium assay; CHO-K1 hM4/Gqi5, Fluo-8 calcium fluorescence; vehicle 0%, full acetylcholine response 100%; activation, % at 3 µM; 360,000 tested, 0.14% active;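 active = activation above the run mean over all test wells plus 3 SD, cut at about 32% in these data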;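 also: peak over basal fluorescence ratio per well then scaled between controls; 0% = DMSO wells and 100% = acetylcholine at EC100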
Starred values were filed as active, the others as inactive. A selection: hits, their analogues and other compounds. The true share with any hit is near 1.9%.

SMILES	CHRM4 PAM	CHRM5 agonist	CHRM4 antagonist	M5 PAM	M5 antag	CHRM4 agonist
O=C(Nc1ccc(Cl)c(Cl)c1)c1ccco1	-3.0	-0.1	-1.5	12.7	-1.5	1.6
CC[N+]12CCC(CC1)C(=C(c1ccccc1)c1ccccc1)C2	-19.4	-10.2	96.9*	-18.6	99.3*	0.1
Cc1cc(O)c2c(c1)C(=O)C13C(=C2O)C(=O)[C@H]2[C@@H](O)[C@@H]1[C@H]1[C@H](O)[C@@H]3C(=O)C3=C(O)c4c(O)cc(C)cc4C(=O)C312 (stereo partly drawn)	7.3	1.8	-2.0	3.4	3.0	0.5
Cc1ccccc1NC(=O)N1Cc2ccccc2-n2nncc2C1	-0.4	0.6	-4.8	0.6	6.7	0.5
Cc1cccc(C)c1-n1nnnc1C(C1CC1)N1CCC(n2c(=O)[nH]c3ccccc32)CC1 (stereo not drawn)	-6.7	3.4	0.3	-12.8	6.5	3.4
CCN1CCN(CC(c2ccccc2)c2ccccc2)CC1	-11.1	-20.4	20.9	-33.6	35.8*	1.6
Cc1nn(Cc2ccc(Cl)cc2Cl)c(Cl)c1C(=O)O	21.1*	4.1	-12.2	10.8	-13.9	2.2
COC(=O)C1=C(c2cccc(C#N)c2)C[C@@H]2CC[C@H]1N2C(=O)NCCCOC(C)C	4.1	0.1	-2.6	6.1	6.0	-0.4
O=C1NCN(c2ccccc2)C12CCN(C(c1cccc3ccccc13)c1nnnn1C1CCCC1)CC2 (stereo not drawn)	10.8	3.4	-15.1	6.7	-8.7	0.7
CCOC(=O)C1(CCOc2ccccc2)CCN(Cc2cccc(O)c2)CC1	-14.9	-6.8	5.5	-17.8	33.1*	10.4
O=S(=O)(c1ccc(Cl)cc1)N1Cc2ccccc2-n2nncc2C1	2.0	4.0	-12.5	-6.0	1.7	4.5
Cc1cc(OCC(=O)N2CCC(C(=O)O)(c3ccccc3)CC2)c2c(C)c(C)c(=O)oc2c1	-16.4	2.3	75.6*	-2.0	1.8	-0.1
COC(=O)C1=CO[C@@H](C)[C@@H]2CN(CCc3c[nH]c4ccccc34)CC[C@H]12	-14.1	-4.8	25.5	-24.4	49.5*	1.1
O=C(CCc1ccc(O)cc1)N1C[C@H]2C[C@@H](C1)c1cccc(=O)n1C2	3.4	-1.9	-15.1	-2.5	0.6	1.0
O=C(Nc1cccc(C(F)(F)F)c1)OC1CN2CCC1CC2 (stereo not drawn)	-15.8	-6.5	43.3*	-17.5	69.8*	2.5
CCn1ccnc1CN1CCCC(C(=O)c2cccc(C(F)(F)F)c2)C1 (stereo not drawn)	-20.4	-9.4	46.8*	-10.7	1.3	3.1
Cc1nn(Cc2ccccc2Cl)c(Cl)c1C(=O)O	6.0	-4.9	-13.5	-11.6	10.4	0.2
CSCCC(c1nnnn1-c1ccc2c(c1)OCCO2)N1CCC2(CC1)C(=O)NCN2c1ccccc1 (stereo not drawn)	-10.3	13.7	16.3	-14.7	12.6	24.8
CC(=O)OCC[N+](C)(C)C	-20.7	99.8*	79.0*	-13.4	97.7*	95.8*
CC12CCC3C(CCC4CC(=O)C(C(O)C(F)(F)F)CC43C)C1CCC2O (stereo not drawn)	-1.3	-2.3	8.0	-8.0	20.3	1.5
CCN1/C(=C\C=C\C2=[N+](CC)c3ccccc3C2(C)C)C(C)(C)c2ccccc21	-20.5	301.7*	91.7*	-51.9	93.7*	251.6*
Cc1[nH]c2ccc(OC(F)(F)F)cc2c1CCNCc1cccc([N+](=O)[O-])c1	-10.5	17.5	16.1	-12.8	28.5*	24.4
CC(Cc1ccccc1Sc1ccc(O)cc1)N(C)C (stereo not drawn)	-20.0	-5.5	41.5*	-21.4	90.8*	4.4
O=C(Nc1ccc(C(F)(F)F)cc1)OC1CN2CCC1CC2 (stereo not drawn)	-20.4	-16.0	-5.2	-7.4	5.9	4.3
Cc1[nH]c2ccc(OC(F)(F)F)cc2c1CCNCc1ccc(Cl)cc1	1.0	3.4	9.5	2.5	8.7	15.1
SMILES	CHRM4 PAM	CHRM5 agonist	CHRM4 antagonist	M5 PAM	M5 antag	CHRM4 agonist
OC(c1cccc(Cl)c1)(c1cccc(Cl)c1)C1CN2CCC1CC2 (stereo not drawn)	-23.5	-5.1	94.2*	-21.7	99.4*	22.0
CC(C)(OOC1(c2ccccc2)NC(=O)c2ccccc21)c1ccccc1 (stereo not drawn)	-0.4	-4.2	2.7	-0.3	-3.4	-2.6
O=S(=O)(c1cccc2ccccc12)N1Cc2ccccc2-n2nncc2C1	-8.1	2.3	-8.7	-4.9	9.8	12.8
NC(Cc1ccc(Cl)cc1)c1csc(Nc2ncccn2)n1 (stereo not drawn)	-13.6	4.1	96.3*	0.1	0.2	1.9
N[C@@H](CCl)C(=O)O	-15.8	2.1	50.8*	-8.3	7.1	0.5
CCCCn1nnnc1C(C1CC1)N1CCC2(CC1)C(=O)NCN2c1ccccc1 (stereo not drawn)	-7.0	-0.3	-6.1	-4.2	4.8	6.1
C=CCNC(=S)Nc1ccc(OC(=O)Nc2ccc(Cl)c(Cl)c2)cc1	-9.2	-0.1	22.4	-9.1	28.0*	8.9
CCCc1nc2ccc(Br)cc2c(=O)n1-c1ccc([N+](=O)[O-])c(C(F)(F)F)c1	-12.0	2.0	17.0	-14.2	27.2*	6.5
COc1ccc(OCC#CCN2CCC(C)CC2)cc1	-10.3	-9.8	7.5	-7.0	12.6	-0.4
COC(=O)C1=C(c2ccc(F)cc2OCc2ccccc2)C[C@@H]2CC[C@H]1N2C(=O)NC(C)C	14.4	0.1	-0.8	-1.5	5.2	-1.6
Oc1c(Cl)cccc1Cc1cc(Cl)cc(Cl)c1O	-3.3	4.0	10.4	-23.7	29.6*	10.3
O=[N+]([O-])c1cc([As](=O)(O)O)ccc1O	6.0	35.6*	-17.8	-13.1	-1.6	0.5
CCCn1ncc(CN2CCCC(C(=O)c3cccc(OC)c3)C2)c1C (stereo not drawn)	-23.2	-10.5	55.5*	-19.3	15.6	1.3
COc1ccc(-n2c(-c3ccccc3Br)nc3ccccc3c2=O)cc1	-13.0	-6.6	4.8	-15.1	21.0	3.4
Cc1ccc2c(C)cccc2c1	12.3	2.1	-16.2	-1.6	8.6	2.7
CCOC(=O)C1(CCOc2ccccc2)CCN(C2Cc3ccccc3C2)CC1	-16.5	-6.6	3.2	-17.7	31.9*	2.5
C(=NC1CCCCC1)c1c[nH]c2ccccc12	6.6	-0.1	-7.5	3.5	7.0	0.7
COc1cc(/C=C(/C)[N+](=O)[O-])ccc1OCc1ccccc1Cl	-10.7	-1.5	29.2*	1.8	27.1*	0.8
